ChEMBL document CHEMBL3596097, “Stereoselective synthesis and pharmacological evaluation of [4.3.3]propellan-8-amines as analogs of adamantanamines” (Bioorg Med Chem, 2015)
Active and inactive are the calls of the source. No cut-off for these calls is given here.

Assays:
[1] = biological target: Glutamate NMDA receptor; GRIN1/GRIN2A (Homo sapiens, UniProt Q05586+Q12879); assay: Displacement of [3H]-(+)-MK-801 from phencyclidine binding site of NMDA receptor in human frontal cortex after 22 hrs by scintillation counting analysis; format: tissue-based
[2] = test system: Influenza A virus; assay: Antiviral activity against Influenza virus A/FPV/Bratislava/79(H7N7) infected in human A549 cells assessed as viral replication at 5 uM after 24 hrs by plaque assay relative to control; format: functional
[3] = Displacement of [3H]-(+)-MK-801 from phencyclidine binding site of NMDA receptor in pig membranes after 150 mins by scintillation counting analysis; format: cell membranes, Sus scrofa
How it was run: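 Thawed membrane preparation (about 100 µg protein) incubated with test compound at various concentrations and 2 nM [3H]-(+)-MK-801 (22.0 Ci/mmol) in TRIS/EDTA (5 mM/1 mM, pH 7.5), 150 min, rt. Stopped by rapid filtration over presoaked filtermats, five water washes, melted solid scintillator, then counting. Nonspecific binding was taken with unlabeled (+)-MK-801. Radioligand Kd 2.26 nM.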

[4] = biological target: Sigma non-opioid intracellular receptor 1 (Cavia porcellus) (UniProt Q60492); assay: Displacement of [3H]-(+)-pentazocine from sigma-1 receptor in guinea pig brain cortex membranes up to 10 uM after 120 mins by scintillation counting analysis; format: cell membranes; conditions: Cerebral cortex
[5] = organism: Rattus norvegicus; assay: Displacement of [3H]-DTG from sigma-2 receptor in rat liver membranes up to 10 uM after 120 mins by scintillation counting analysis; format: cell membranes; conditions: Membrane

Chain of Sigma non-opioid intracellular receptor 1 (Cavia porcellus) (Q60492 whole entry): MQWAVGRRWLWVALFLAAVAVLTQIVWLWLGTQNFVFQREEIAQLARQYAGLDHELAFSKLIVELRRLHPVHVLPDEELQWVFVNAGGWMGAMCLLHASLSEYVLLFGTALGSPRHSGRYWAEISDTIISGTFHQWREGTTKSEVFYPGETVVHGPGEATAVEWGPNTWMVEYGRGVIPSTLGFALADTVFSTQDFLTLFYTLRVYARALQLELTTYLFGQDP
Chain of Glutamate NMDA receptor; GRIN1/GRIN2A (Q12879 whole entry, other chains not shown): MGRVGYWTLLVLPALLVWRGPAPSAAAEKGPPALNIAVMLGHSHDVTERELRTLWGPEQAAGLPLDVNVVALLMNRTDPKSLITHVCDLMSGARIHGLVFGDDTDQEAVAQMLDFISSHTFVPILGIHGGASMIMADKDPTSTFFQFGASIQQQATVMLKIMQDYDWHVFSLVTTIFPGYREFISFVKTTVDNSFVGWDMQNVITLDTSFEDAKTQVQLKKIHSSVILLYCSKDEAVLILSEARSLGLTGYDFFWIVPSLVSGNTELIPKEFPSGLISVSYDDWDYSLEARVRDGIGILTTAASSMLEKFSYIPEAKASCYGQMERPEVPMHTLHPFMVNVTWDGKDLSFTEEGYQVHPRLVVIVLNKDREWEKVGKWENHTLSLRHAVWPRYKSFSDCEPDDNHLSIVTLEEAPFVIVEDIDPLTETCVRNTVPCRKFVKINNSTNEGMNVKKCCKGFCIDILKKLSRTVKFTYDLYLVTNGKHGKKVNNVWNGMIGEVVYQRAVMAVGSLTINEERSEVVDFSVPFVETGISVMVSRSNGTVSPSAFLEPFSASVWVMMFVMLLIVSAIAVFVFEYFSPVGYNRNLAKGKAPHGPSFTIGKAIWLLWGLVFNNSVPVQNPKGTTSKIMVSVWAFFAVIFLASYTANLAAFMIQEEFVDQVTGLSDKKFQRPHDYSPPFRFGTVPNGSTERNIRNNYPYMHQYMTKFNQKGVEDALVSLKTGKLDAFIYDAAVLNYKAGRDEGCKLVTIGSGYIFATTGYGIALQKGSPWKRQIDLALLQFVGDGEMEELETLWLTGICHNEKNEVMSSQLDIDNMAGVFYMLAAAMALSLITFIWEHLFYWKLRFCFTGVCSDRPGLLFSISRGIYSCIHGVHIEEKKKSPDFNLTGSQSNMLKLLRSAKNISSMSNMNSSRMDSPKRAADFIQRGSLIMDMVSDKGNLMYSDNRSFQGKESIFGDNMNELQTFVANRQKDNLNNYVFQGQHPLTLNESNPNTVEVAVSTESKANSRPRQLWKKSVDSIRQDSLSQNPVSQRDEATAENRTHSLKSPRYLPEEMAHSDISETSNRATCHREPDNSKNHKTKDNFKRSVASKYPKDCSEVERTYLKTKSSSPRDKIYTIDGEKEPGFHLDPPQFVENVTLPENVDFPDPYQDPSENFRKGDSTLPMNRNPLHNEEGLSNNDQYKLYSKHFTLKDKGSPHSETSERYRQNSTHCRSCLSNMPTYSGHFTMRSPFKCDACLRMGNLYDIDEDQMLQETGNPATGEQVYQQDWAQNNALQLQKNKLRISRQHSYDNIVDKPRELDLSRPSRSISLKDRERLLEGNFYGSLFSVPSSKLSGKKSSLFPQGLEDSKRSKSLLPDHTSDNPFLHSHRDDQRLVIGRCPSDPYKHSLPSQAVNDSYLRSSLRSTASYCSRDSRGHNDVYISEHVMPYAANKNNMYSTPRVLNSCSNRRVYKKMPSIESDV

Compound | Ki [1] [µM] | Activity [2] [%] | Ki [3] [µM] | inhibition [4] | inhibition [5]
NC12CC3CC(CC(C3)C1)C2 [AMANTADINE] | 10 | 3.9 | 11 | – | –
N[C@@H]1C[C@@]23CCCC[C@@]2(CCC3)C1 | – | 97 | 16 | inactive | inactive
CC12CC3CC(C)(C1)CC(N)(C3)C2 [MEMANTINE] | – | – | 9.74 | – | –
N[C@H]1C[C@@]23CCCC[C@@]2(CCC3)C1 | – | 116 | 11 | inactive | inactive
C[C@]12N[C@H](Cc3ccccc31)c1ccccc12 [DIZOCILPINE] | – | – | 0.003 | – | –
NC1CC23CCCCC2(CCC3)C1 (mixture of isomers) | – | 65 | 10.5 | – | –
